{"source": "ChEMBL document CHEMBL3272112", "about": "“Cycloalkanones. 8. Hypocholesterolemic activity of long-chain ketones related to pentadecanone” (J Med Chem, 1976)", "key": {"Rattus norvegicus [1]": {"system": "Rattus norvegicus", "assay": "Toxicity in Sprague-Dawley rat assessed as food intake at 5 mg/kg/day measured after 1 week (reference value: 20.9 +/- 4.9 g/day)", "type": "organism-based", "settings": "in vivo, 168 h"}, "Rattus norvegicus [2]": {"species_on_record": "Rattus norvegicus", "assay": "Disruption of rat liver cell membrane assessed as unlysed cells at 5 mg per gram of tissue measured at 2 hrs (reference value: 77 +/- 8%)", "type": "functional", "method_in_brief": "(§1)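 Rat liver 10% homogenate in 0.25 M sucrose + 0.001 M EDTA, pH 7.2, incubated at 37°C with Hanke's buffer pH 7.2 and drug suspended in 1% CMC (dose as mg drug per g wet liver); turbidity read as absorbance at 660 nm over 0–4 hr, falling absorbance taken as lysis; expressed as % unlysed cells; vehicle 1% CMC control.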"}, "Rattus norvegicus [3]": {"system": "Rattus norvegicus", "assay": "Hypocholesterolemic activity in Sprague-Dawley rat assessed as serum cholesterol level at 10 mg/kg/day, po administered via intubation measured on day 16 by Liebermann-Burchard method relative to control", "type": "functional", "method_in_brief": "(§2)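 Male Sprague-Dawley rats given compound homogenized in 1% CMC once daily at 11:00 a.m. by oral intubation needle (0.2 cc), doses calculated on weekly body weights; tail-vein blood drawn 24 h after last dose; nonhemolyzed serum (30 μ) assayed by modified Liebermann-Burchard method; N = 8; % of control, mean ± SD; Student's t test.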"}, "Rattus norvegicus [4]": {"system": "Rattus norvegicus", "assay": "Hypocholesterolemic activity in Sprague-Dawley rat assessed as serum cholesterol level at 50 mg/kg/day, po administered via intubation measured on day 4 by Liebermann-Burchard method relative to control", "type": "functional", "method_in_brief": "as §2"}, "Rattus norvegicus [5]": {"system": "Rattus norvegicus", "assay": "Hypocholesterolemic activity in Sprague-Dawley rat assessed as serum cholesterol level at 5 mg/kg/day, po administered via intubation measured on day 16 by Liebermann-Burchard method relative to control", "type": "functional", "method_in_brief": "as §2"}, "Rattus norvegicus [6]": {"system": "Rattus norvegicus", "assay": "Hypocholesterolemic activity in Sprague-Dawley rat assessed as serum cholesterol level at 20 mg/kg/day, po administered via intubation measured on day 16 by Liebermann-Burchard method relative to control", "type": "functional", "method_in_brief": "as §2"}, "Rattus norvegicus [7]": {"system": "Rattus norvegicus", "assay": "Hypocholesterolemic activity in Sprague-Dawley rat assessed as serum cholesterol level at 1 mg/kg/day, po administered via intubation measured on day 4 by Liebermann-Burchard method relative to control", "type": "functional", "method_in_brief": "as §2"}, "Rattus norvegicus [8]": {"system": "Rattus norvegicus", "assay": "Effect on serum triglyceride level in Sprague-Dawley rat at 20 mg/kg/day measured on day 14 (reference value: 100 +/- 21%)", "type": "functional"}, "Rattus norvegicus [9]": {"system": "Rattus norvegicus", "assay": "Toxicity in Sprague-Dawley rat assessed as food intake at 50 mg/kg/day measured after 1 week (reference value: 20.9 +/- 4.9 g/day)", "type": "organism-based", "settings": "in vivo, 168 h"}, "Rattus norvegicus [10]": {"system": "Rattus norvegicus", "assay": "Toxicity in Sprague-Dawley rat assessed as food intake at 50 mg/kg/day measured after 2 weeks (reference value: 24.8 +/- 1.1 g/day)", "type": "organism-based", "settings": "in vivo, 336 h"}, "Rattus norvegicus [11]": {"system": "Rattus norvegicus", "assay": "Toxicity in Sprague-Dawley rat assessed as increase in body weight at 10 mg/kg/day measured on day 10 (reference value: 160 +/- 13%)", "type": "organism-based", "settings": "in vivo"}, "Rattus norvegicus [12]": {"system": "Rattus norvegicus", "assay": "Hypocholesterolemic activity in Sprague-Dawley rat assessed as serum cholesterol level at 5 mg/kg/day, po administered via intubation measured on day 4 by Liebermann-Burchard method relative to control", "type": "functional", "method_in_brief": "as §2"}, "Rattus norvegicus [13]": {"system": "Rattus norvegicus", "assay": "Toxicity in Sprague-Dawley rat assessed as change in heart weight at 10 mg/kg/day administered for 16 days measured on day 16 post last dose relative to total body weight (reference value: 0.39 +/- 0.04%)", "type": "organism-based", "settings": "in vivo, 384 h"}, "Rattus norvegicus [14]": {"system": "Rattus norvegicus", "assay": "Toxicity in Sprague-Dawley rat assessed as increase in epididymis and vas deferens weight at 10 mg/kg/day administered for 16 days measured on day 16 post last dose relative to total body weight (reference value: 0.22 +/- 0.04%)", "type": "organism-based", "settings": "in vivo, 384 h"}, "Rattus norvegicus [15]": {"system": "Rattus norvegicus", "assay": "Hypocholesterolemic activity in Sprague-Dawley rat assessed as serum cholesterol level at 5 mg/kg/day, po administered via intubation measured on day 10 by Liebermann-Burchard method relative to control", "type": "functional", "method_in_brief": "as §2"}, "Rattus norvegicus [16]": {"system": "Rattus norvegicus", "assay": "Toxicity in Sprague-Dawley rat assessed as change in kidney weight at 10 mg/kg/day administered for 16 days measured on day 16 post last dose relative to total body weight (reference value: 0.91 +/- 0.10%)", "type": "organism-based", "settings": "in vivo, 384 h"}, "Rattus norvegicus [17]": {"species_on_record": "Rattus norvegicus", "assay": "Disruption of rat liver cell membrane assessed as unlysed cells at 25 mg per gram of tissue measured at 15 mins (reference value: 91 +/- 6%)", "type": "functional", "method_in_brief": "as §1"}, "Rattus norvegicus [18]": {"system": "Rattus norvegicus", "assay": "Hypocholesterolemic activity in Sprague-Dawley rat assessed as serum cholesterol level at 50 mg/kg/day, po administered via intubation measured on day 10 by Liebermann-Burchard method relative to control", "type": "functional", "method_in_brief": "as §2"}, "Rattus norvegicus [19]": {"system": "Rattus norvegicus", "assay": "Toxicity in Sprague-Dawley rat assessed as increase in body weight at 50 mg/kg/day administered for 16 days measured on day 16 post last dose (reference value: 195 +/- 16%)", "type": "organism-based", "settings": "in vivo, 384 h"}, "Rattus norvegicus [20]": {"species_on_record": "Rattus norvegicus", "assay": "Disruption of rat liver cell membrane assessed as unlysed cells at 25 mg per gram of tissue measured at 2 hrs (reference value: 77 +/- 8%)", "type": "functional", "method_in_brief": "as §1"}, "Rattus norvegicus [21]": {"system": "Rattus norvegicus", "assay": "Toxicity in Sprague-Dawley rat assessed as increase in testes weight at 10 mg/kg/day administered for 16 days measured on day 16 post last dose relative to total body weight (reference value: 1.09 +/- 0.01%)", "type": "organism-based, Testis", "settings": "in vivo, 384 h"}, "Rattus norvegicus [22]": {"system": "Rattus norvegicus", "assay": "Toxicity in Sprague-Dawley rat assessed as atrophy of epididymis at 10 mg/kg/day administered for 16 days measured on day 16 post last dose", "type": "organism-based", "settings": "in vivo, 384 h"}, "Rattus norvegicus [23]": {"species_on_record": "Rattus norvegicus", "assay": "Disruption of rat liver cell membrane assessed as unlysed cells at 10 mg per gram of tissue measured at 15 mins (reference value: 91 +/- 6%)", "type": "functional", "method_in_brief": "as §1"}, "Rattus norvegicus [24]": {"system": "Rattus norvegicus", "assay": "Toxicity in Sprague-Dawley rat assessed as atrophy of testis at 10 mg/kg/day administered for 16 days measured on day 16 post last dose", "type": "organism-based", "settings": "in vivo, 384 h"}, "Rattus norvegicus [25]": {"system": "Rattus norvegicus", "assay": "Hypocholesterolemic activity in Sprague-Dawley rat assessed as serum cholesterol level at 20 mg/kg/day, po administered via intubation measured on day 10 by Liebermann-Burchard method relative to control", "type": "functional", "method_in_brief": "as §2"}, "Rattus norvegicus [26]": {"species_on_record": "Rattus norvegicus", "assay": "Disruption of rat liver lysosomal membrane assessed as free acid phosphatase activity at 25 mg per gram of tissue measured after 1 hr (reference value: 100 +/- 16%)", "type": "functional, tissue-based", "method_in_brief": "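10% rat liver homogenate incubated with Hanke's buffer pH 7.2 and drug suspension in 1% CMC in a shaker at 37°C; aliquot removed after 1 hr and percent free (unbound) acid phosphatase activity determined as an index of lysosomal membrane rupture.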"}, "Rattus norvegicus [27]": {"system": "Rattus norvegicus", "assay": "Toxicity in Sprague-Dawley rat assessed as effect on DNA level in liver at 10 mg/kg/day measured after 16 days (reference value: 100 +/- 2%)", "type": "organism-based", "settings": "in vivo, 384 h"}, "Rattus norvegicus [28]": {"species_on_record": "Rattus norvegicus", "assay": "Disruption of rat liver cell membrane assessed as unlysed cells at 5 mg per gram of tissue measured at 30 mins (reference value: 93 +/- 7%)", "type": "functional", "method_in_brief": "as §1"}, "Rattus norvegicus [29]": {"species_on_record": "Rattus norvegicus", "assay": "Disruption of rat liver cell membrane assessed as unlysed cells at 10 mg per gram of tissue measured at 1 hr (reference value: 90 +/- 4%)", "type": "functional", "method_in_brief": "as §1"}, "Rattus norvegicus [30]": {"system": "Rattus norvegicus", "assay": "Toxicity in Sprague-Dawley rat assessed as increase in body weight at 5 mg/kg/day administered for 16 days measured on day 16 post last dose (reference value: 195 +/- 16%)", "type": "organism-based", "settings": "in vivo, 384 h"}, "Rattus norvegicus [31]": {"system": "Rattus norvegicus", "assay": "Toxicity in Sprague-Dawley rat assessed as increase in body weight at 1 mg/kg/day administered for 16 days measured on day 16 post last dose (reference value: 195 +/- 16%)", "type": "organism-based", "settings": "in vivo, 384 h"}, "[32]": {"assay": "Toxicity in CF1 mouse", "type": "organism-based", "settings": "in vivo", "method_in_brief": "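Male CF1 mice; acute lethality measured and LD50 calculated by the Litchfield and Wilcoxon method.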"}}, "data": [{"smiles": "CCCCCCCCCCCCCCC(C)=O", "values": [{"measurement": "Activity", "setting": "Rattus norvegicus [1]", "result": 21.8, "unit": "g/day"}, {"measurement": "Activity", "setting": "Rattus norvegicus [2]", "result": 83, "unit": "%"}, {"measurement": "Activity", "setting": "Rattus norvegicus [3]", "result": 58, "unit": "%"}, {"measurement": "Activity", "setting": "Rattus norvegicus [4]", "result": 75, "unit": "%"}, {"measurement": "Activity", "setting": "Rattus norvegicus [5]", "result": 67, "unit": "%"}, {"measurement": "Activity", "setting": "Rattus norvegicus [6]", "result": 69, "unit": "%"}, {"measurement": "Activity", "setting": "Rattus norvegicus [7]", "result": 82, "unit": "%"}, {"measurement": "Activity", "setting": "Rattus norvegicus [8]", "result": 101, "unit": "%"}, {"measurement": "Activity", "setting": "Rattus norvegicus [9]", "result": 22.5, "unit": "g/day"}, {"measurement": "Activity", "setting": "Rattus norvegicus [10]", "result": 25.6, "unit": "g/day"}, {"measurement": "Activity", "setting": "Rattus norvegicus [11]", "result": 145, "unit": "%"}, {"measurement": "Activity", "setting": "Rattus norvegicus [12]", "result": 74, "unit": "%"}, {"measurement": "Activity", "setting": "Rattus norvegicus [13]", "result": 0.39, "unit": "%"}, {"measurement": "Activity", "setting": "Rattus norvegicus [14]", "result": 0.24, "unit": "%"}, {"measurement": "Activity", "setting": "Rattus norvegicus [15]", "result": 78, "unit": "%"}, {"measurement": "Activity", "setting": "Rattus norvegicus [16]", "result": 0.86, "unit": "%"}, {"measurement": "Activity", "setting": "Rattus norvegicus [17]", "result": 97, "unit": "%"}, {"measurement": "Activity", "setting": "Rattus norvegicus [18]", "result": 74, "unit": "%"}, {"measurement": "Activity", "setting": "Rattus norvegicus [19]", "result": 226, "unit": "%"}, {"measurement": "Activity", "setting": "Rattus norvegicus [20]", "result": 85, "unit": "%"}, {"measurement": "Activity", "setting": "Rattus norvegicus [21]", "result": 1.13, "unit": "%"}, {"measurement": "Activity", "setting": "Rattus norvegicus [22]", "result": "Non-toxic"}, {"measurement": "Activity", "setting": "Rattus norvegicus [23]", "result": 96, "unit": "%"}, {"measurement": "Activity", "setting": "Rattus norvegicus [24]", "result": "Non-toxic"}, {"measurement": "Activity", "setting": "Rattus norvegicus [25]", "result": 76, "unit": "%"}, {"measurement": "Activity", "setting": "Rattus norvegicus [26]", "result": 116, "unit": "%"}, {"measurement": "Activity", "setting": "Rattus norvegicus [27]", "result": 114, "unit": "%"}, {"measurement": "Activity", "setting": "Rattus norvegicus [28]", "result": 93, "unit": "%"}, {"measurement": "Activity", "setting": "Rattus norvegicus [29]", "result": 92, "unit": "%"}, {"measurement": "Activity", "setting": "Rattus norvegicus [30]", "result": 244, "unit": "%"}, {"measurement": "Activity", "setting": "Rattus norvegicus [31]", "result": 229, "unit": "%"}, {"measurement": "LD50", "setting": "[32]", "result": 1750, "unit": "mg/kg"}]}]}
